Assay results as given in paper PMC6474823 (Molecular cell, 2019).

Molecular target: Hck^3D V284C (Homo sapiens, UniProt P08631, V276C)
Test: Inhibitor IC50 determination, fluorescent SFK peptide kinase assay
Assay type: biochemical
Settings: 1 mM ATP
Summary of the method: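 Kinase concentrations were set in the linear range by prior titration: Src3D WT or V284C at 7.5 nM, Hck3D WT or V284C at 5 nM. Kinase was incubated 30 min with test compound (30 μM top, 3-fold serial dilutions, 10 points) and 1 mM ATP in HEPES pH 7.5 buffer with MgCl2, EGTA, BSA, vanadate and BME. Then 20 μM pyrene-labelled SFK peptide was added for 2 h. Fluorescence was read at ex 344/em 405 nm, in triplicate.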

Hck^3D V284C, sequence (P08631 81-526 V276C): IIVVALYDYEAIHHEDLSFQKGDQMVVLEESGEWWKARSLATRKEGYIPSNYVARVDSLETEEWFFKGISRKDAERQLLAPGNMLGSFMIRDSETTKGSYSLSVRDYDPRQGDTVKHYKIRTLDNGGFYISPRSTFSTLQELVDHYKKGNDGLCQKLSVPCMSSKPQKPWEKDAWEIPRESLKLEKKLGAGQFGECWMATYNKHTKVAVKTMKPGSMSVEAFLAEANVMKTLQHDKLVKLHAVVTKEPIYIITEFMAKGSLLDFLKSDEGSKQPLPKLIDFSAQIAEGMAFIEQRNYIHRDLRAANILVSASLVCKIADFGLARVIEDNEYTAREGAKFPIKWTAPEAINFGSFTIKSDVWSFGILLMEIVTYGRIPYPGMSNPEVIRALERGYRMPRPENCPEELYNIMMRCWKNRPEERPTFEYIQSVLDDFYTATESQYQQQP

Structure (SMILES)	inhibition of Hck V284C (IC50, Figure 4C)
COCCn1c(/C=C(/C#N)C(=O)NC(C)C)c(-c2ccc(Oc3ccccc3)cc2)c2c(N)ncnc21 [compound 2, (E)- & (Z)-3-(4-Amino-7-(2-methoxyethyl)-5-(4-phenoxyphenyl)-7H-pyrrolo[2,3-d]pyrimidin-6-yl)-2-cyano-N-isopropylacrylamide]	potently inhibited
COCCn1c(/C=C(/C#N)C(=O)NC(C)C)c(-c2ccc(Cl)cc2)c2c(N)ncnc21 [compound 1, (E)- & (Z)-3-(4-Amino-5-(4-chlorophenyl)-7-(2-methoxyethyl)-7H-pyrrolo[2,3-d]pyrimidin-6-yl)-2-cyano-N-isopropylacrylamide]	potently inhibited
